Key:
Fibroblast = test: Incucyte cell viability with human fibroblast; type: toxicity, cell-based; conditions: 10 µM, compound concentration 10 uM; note: filed as whole numbers so only -1 and 0 and 1 occur
HEK-293T = test: Multiplex assay against HEK293T; type: toxicity, cell-based; conditions: human;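 for Population Tubulin-Different-Phenotype (%): share of the cells with healthy nuclei that show this phenotype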
Summary of the method: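 On a CQ1 microscope at 37°C and 5% CO2, live cells were imaged after compound addition. They had been stained at seeding with Hoechst33342, BioTracker Green Microtubule Cytoskeleton Dye, MitoTracker Red and Annexin V Alexa Fluor 680. CellPathfinder machine-learning gating assigned cells to Hoechst high-intensity objects or normal cells, normal cells to healthy, pyknosed or fragmented nuclei, and pyknosed cells to mitotic or apoptotic. Tubulin, mitochondrial-mass and membrane-permeability phenotypes are per cents of healthy-nucleus cells.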

[1] = 12 h, 1 µM, compound concentration 1 uM, replicate 1
[2] = 12 h, 1 µM, compound concentration 1 uM, replicate 2
[3] = 12 h, 10 µM, compound concentration 10 uM, replicate 1
[4] = 12 h, 10 µM, compound concentration 10 uM, replicate 2
[5] = 24 h, 1 µM, compound concentration 1 uM, replicate 1
[6] = 24 h, 1 µM, compound concentration 1 uM, replicate 2
[7] = 24 h, 10 µM, compound concentration 10 uM, replicate 1
[8] = 24 h, 10 µM, compound concentration 10 uM, replicate 2
[9] = 48 h, 1 µM, compound concentration 1 uM, replicate 1
[10] = 48 h, 1 µM, compound concentration 1 uM, replicate 2
[11] = 48 h, 10 µM, compound concentration 10 uM, replicate 1
[12] = 48 h, 10 µM, compound concentration 10 uM, replicate 2

With Cc1nc(Cc2cccc(C(F)(F)F)c2)sc1-c1ccc(C(N)=O)nc1 [TP-024n] the “Growth Rate” value (Fibroblast; 6 h, replicate number 1, timepoint 6 hours) was 0, the “Growth Rate” value (Fibroblast; 12 h, replicate number 1, timepoint 12 hours) was 0 and the “Growth Rate” value (Fibroblast; 18 h, replicate number 1, timepoint 18 hours) was 0. The “Growth Rate” value (Fibroblast; 24 h, replicate number 1, timepoint 24 hours) was 0, the “Population Apoptotic (%)” value (HEK-293T; [1]) was 41% and the “Population Fragmented Nuclei (%)” value (HEK-293T; [1]) was 7%. For the same compound, the “Population Healthy Nuclei (%)” value (HEK-293T; [1]) was 53%, the “Population Hoechst High Intensity Objects (%)” value (HEK-293T; [1]) was 14% and the “Population Membrane Permeable-Phenotype (%)” value (HEK-293T; [1]) was 2%. For the same compound, the “Population Mitochondria Different-Phenotype (%)” value (HEK-293T; [1]) was 65%, the “Population Mitotic Cells (%)” value (HEK-293T; [1]) was 58% and the “Population Normal (%)” value (HEK-293T; [1]) was 85%. For the same compound, the “Population Pyknosed Nuclei (%)” value (HEK-293T; [1]) was 39%, the “Population Tubulin-Different-Phenotype (%)” value (HEK-293T; [1]) was 41% and the “Total Cell Count” value (HEK-293T; [1]) was 435. The “Population Apoptotic (%)” value (HEK-293T; [2]) was 10%, the “Population Fragmented Nuclei (%)” value (HEK-293T; [2]) was 2% and the “Population Healthy Nuclei (%)” value (HEK-293T; [2]) was 47%. The “Population Hoechst High Intensity Objects (%)” value (HEK-293T; [2]) was 5%, the “Population Membrane Permeable-Phenotype (%)” value (HEK-293T; [2]) was 9% and the “Population Mitochondria Different-Phenotype (%)” value (HEK-293T; [2]) was 22%. For the same compound, the “Population Mitotic Cells (%)” value (HEK-293T; [2]) was 89%, the “Population Normal (%)” value (HEK-293T; [2]) was 94% and the “Population Pyknosed Nuclei (%)” value (HEK-293T; [2]) was 50%. For the same compound, the “Population Tubulin-Different-Phenotype (%)” value (HEK-293T; [2]) was 26%, the “Total Cell Count” value (HEK-293T; [2]) was 212 and the “Population Apoptotic (%)” value (HEK-293T; [3]) was 50%. For the same compound, the “Population Fragmented Nuclei (%)” value (HEK-293T; [3]) was 11%, the “Population Healthy Nuclei (%)” value (HEK-293T; [3]) was 29% and the “Population Hoechst High Intensity Objects (%)” value (HEK-293T; [3]) was 12%. The “Population Membrane Permeable-Phenotype (%)” value (HEK-293T; [3]) was 0%, the “Population Mitochondria Different-Phenotype (%)” value (HEK-293T; [3]) was 91% and the “Population Mitotic Cells (%)” value (HEK-293T; [3]) was 49%. For the same compound, the “Population Normal (%)” value (HEK-293T; [3]) was 87%, the “Population Pyknosed Nuclei (%)” value (HEK-293T; [3]) was 59% and the “Population Tubulin-Different-Phenotype (%)” value (HEK-293T; [3]) was 59%. For the same compound, the “Total Cell Count” value (HEK-293T; [3]) was 316, the “Population Apoptotic (%)” value (HEK-293T; [4]) was 25% and the “Population Fragmented Nuclei (%)” value (HEK-293T; [4]) was 8%. The “Population Healthy Nuclei (%)” value (HEK-293T; [4]) was 25%, the “Population Hoechst High Intensity Objects (%)” value (HEK-293T; [4]) was 9% and the “Population Membrane Permeable-Phenotype (%)” value (HEK-293T; [4]) was 6%. The “Population Mitochondria Different-Phenotype (%)” value (HEK-293T; [4]) was 66%, the “Population Mitotic Cells (%)” value (HEK-293T; [4]) was 75% and the “Population Normal (%)” value (HEK-293T; [4]) was 90%. The “Population Pyknosed Nuclei (%)” value (HEK-293T; [4]) was 65%, the “Population Tubulin-Different-Phenotype (%)” value (HEK-293T; [4]) was 30% and the “Total Cell Count” value (HEK-293T; [4]) was 141. The “Population Apoptotic (%)” value (HEK-293T; [5]) was 49%, the “Population Fragmented Nuclei (%)” value (HEK-293T; [5]) was 9% and the “Population Healthy Nuclei (%)” value (HEK-293T; [5]) was 50%. For the same compound, the “Population Hoechst High Intensity Objects (%)” value (HEK-293T; [5]) was 11%, the “Population Membrane Permeable-Phenotype (%)” value (HEK-293T; [5]) was 2% and the “Population Mitochondria Different-Phenotype (%)” value (HEK-293T; [5]) was 55%. The “Population Mitotic Cells (%)” value (HEK-293T; [5]) was 50%, the “Population Normal (%)” value (HEK-293T; [5]) was 88% and the “Population Pyknosed Nuclei (%)” value (HEK-293T; [5]) was 40%. For the same compound, the “Population Tubulin-Different-Phenotype (%)” value (HEK-293T; [5]) was 28%, the “Total Cell Count” value (HEK-293T; [5]) was 429 and the “Population Apoptotic (%)” value (HEK-293T; [6]) was 19%. The “Population Fragmented Nuclei (%)” value (HEK-293T; [6]) was 4%, the “Population Healthy Nuclei (%)” value (HEK-293T; [6]) was 62% and the “Population Hoechst High Intensity Objects (%)” value (HEK-293T; [6]) was 2%. The “Population Membrane Permeable-Phenotype (%)” value (HEK-293T; [6]) was 5%, the “Population Mitochondria Different-Phenotype (%)” value (HEK-293T; [6]) was 24% and the “Population Mitotic Cells (%)” value (HEK-293T; [6]) was 80%. For the same compound, the “Population Normal (%)” value (HEK-293T; [6]) was 97%, the “Population Pyknosed Nuclei (%)” value (HEK-293T; [6]) was 33% and the “Population Tubulin-Different-Phenotype (%)” value (HEK-293T; [6]) was 36%. The “Total Cell Count” value (HEK-293T; [6]) was 239, the “Population Apoptotic (%)” value (HEK-293T; [7]) was 51% and the “Population Fragmented Nuclei (%)” value (HEK-293T; [7]) was 11%. The “Population Healthy Nuclei (%)” value (HEK-293T; [7]) was 31%, the “Population Hoechst High Intensity Objects (%)” value (HEK-293T; [7]) was 17% and the “Population Membrane Permeable-Phenotype (%)” value (HEK-293T; [7]) was 3%. For the same compound, the “Population Mitochondria Different-Phenotype (%)” value (HEK-293T; [7]) was 86%, the “Population Mitotic Cells (%)” value (HEK-293T; [7]) was 48% and the “Population Normal (%)” value (HEK-293T; [7]) was 82%. For the same compound, the “Population Pyknosed Nuclei (%)” value (HEK-293T; [7]) was 57%, the “Population Tubulin-Different-Phenotype (%)” value (HEK-293T; [7]) was 52% and the “Total Cell Count” value (HEK-293T; [7]) was 338. For the same compound, the “Population Apoptotic (%)” value (HEK-293T; [8]) was 36%, the “Population Fragmented Nuclei (%)” value (HEK-293T; [8]) was 10% and the “Population Healthy Nuclei (%)” value (HEK-293T; [8]) was 30%. For the same compound, the “Population Hoechst High Intensity Objects (%)” value (HEK-293T; [8]) was 10%, the “Population Membrane Permeable-Phenotype (%)” value (HEK-293T; [8]) was 2% and the “Population Mitochondria Different-Phenotype (%)” value (HEK-293T; [8]) was 65%. The “Population Mitotic Cells (%)” value (HEK-293T; [8]) was 63%, the “Population Normal (%)” value (HEK-293T; [8]) was 89% and the “Population Pyknosed Nuclei (%)” value (HEK-293T; [8]) was 59%. The “Population Tubulin-Different-Phenotype (%)” value (HEK-293T; [8]) was 50%, the “Total Cell Count” value (HEK-293T; [8]) was 148 and the “Population Apoptotic (%)” value (HEK-293T; [9]) was 32%. For the same compound, the “Population Fragmented Nuclei (%)” value (HEK-293T; [9]) was 12%, the “Population Healthy Nuclei (%)” value (HEK-293T; [9]) was 50% and the “Population Hoechst High Intensity Objects (%)” value (HEK-293T; [9]) was 9%. For the same compound, the “Population Membrane Permeable-Phenotype (%)” value (HEK-293T; [9]) was 4%, the “Population Mitochondria Different-Phenotype (%)” value (HEK-293T; [9]) was 25% and the “Population Mitotic Cells (%)” value (HEK-293T; [9]) was 67%. The “Population Normal (%)” value (HEK-293T; [9]) was 90%, the “Population Pyknosed Nuclei (%)” value (HEK-293T; [9]) was 37% and the “Population Tubulin-Different-Phenotype (%)” value (HEK-293T; [9]) was 25%. The “Total Cell Count” value (HEK-293T; [9]) was 594, the “Population Apoptotic (%)” value (HEK-293T; [10]) was 17% and the “Population Fragmented Nuclei (%)” value (HEK-293T; [10]) was 5%. The “Population Healthy Nuclei (%)” value (HEK-293T; [10]) was 80%, the “Population Hoechst High Intensity Objects (%)” value (HEK-293T; [10]) was 2% and the “Population Membrane Permeable-Phenotype (%)” value (HEK-293T; [10]) was 5%. For the same compound, the “Population Mitochondria Different-Phenotype (%)” value (HEK-293T; [10]) was 5%, the “Population Mitotic Cells (%)” value (HEK-293T; [10]) was 82% and the “Population Normal (%)” value (HEK-293T; [10]) was 97%. The “Population Pyknosed Nuclei (%)” value (HEK-293T; [10]) was 13%, the “Population Tubulin-Different-Phenotype (%)” value (HEK-293T; [10]) was 19% and the “Total Cell Count” value (HEK-293T; [10]) was 464. For the same compound, the “Population Apoptotic (%)” value (HEK-293T; [11]) was 53%, the “Population Fragmented Nuclei (%)” value (HEK-293T; [11]) was 18% and the “Population Healthy Nuclei (%)” value (HEK-293T; [11]) was 27%. For the same compound, the “Population Hoechst High Intensity Objects (%)” value (HEK-293T; [11]) was 12%, the “Population Membrane Permeable-Phenotype (%)” value (HEK-293T; [11]) was 2% and the “Population Mitochondria Different-Phenotype (%)” value (HEK-293T; [11]) was 69%. The “Population Mitotic Cells (%)” value (HEK-293T; [11]) was 46%, the “Population Normal (%)” value (HEK-293T; [11]) was 87% and the “Population Pyknosed Nuclei (%)” value (HEK-293T; [11]) was 53%. For the same compound, the “Population Tubulin-Different-Phenotype (%)” value (HEK-293T; [11]) was 42%, the “Total Cell Count” value (HEK-293T; [11]) was 373 and the “Population Apoptotic (%)” value (HEK-293T; [12]) was 46%. The “Population Fragmented Nuclei (%)” value (HEK-293T; [12]) was 10%, the “Population Healthy Nuclei (%)” value (HEK-293T; [12]) was 39% and the “Population Hoechst High Intensity Objects (%)” value (HEK-293T; [12]) was 5%. The “Population Membrane Permeable-Phenotype (%)” value (HEK-293T; [12]) was 6%, the “Population Mitochondria Different-Phenotype (%)” value (HEK-293T; [12]) was 54% and the “Population Mitotic Cells (%)” value (HEK-293T; [12]) was 53%. For the same compound, the “Population Normal (%)” value (HEK-293T; [12]) was 94%, the “Population Pyknosed Nuclei (%)” value (HEK-293T; [12]) was 50% and the “Population Tubulin-Different-Phenotype (%)” value (HEK-293T; [12]) was 60%. The “Total Cell Count” value (HEK-293T; [12]) was 164.

Reference: ChEMBL document CHEMBL4689842, “EUbOPEN Chemogenomics Library wave 1” (2021)
